Measured values from paper PMC3809033 (Clinical pharmacology and therapeutics, 2011).

How the values were obtained:
5-HT2C receptor = molecular target: T1, 5-HT2C receptor (Homo sapiens, UniProt P28335); experiment: radioligand competition binding; settings: read-out: [drawing 1] / In vitro; Cheng-Prusoff; details in supplement
T1 sequence (P28335 33-458): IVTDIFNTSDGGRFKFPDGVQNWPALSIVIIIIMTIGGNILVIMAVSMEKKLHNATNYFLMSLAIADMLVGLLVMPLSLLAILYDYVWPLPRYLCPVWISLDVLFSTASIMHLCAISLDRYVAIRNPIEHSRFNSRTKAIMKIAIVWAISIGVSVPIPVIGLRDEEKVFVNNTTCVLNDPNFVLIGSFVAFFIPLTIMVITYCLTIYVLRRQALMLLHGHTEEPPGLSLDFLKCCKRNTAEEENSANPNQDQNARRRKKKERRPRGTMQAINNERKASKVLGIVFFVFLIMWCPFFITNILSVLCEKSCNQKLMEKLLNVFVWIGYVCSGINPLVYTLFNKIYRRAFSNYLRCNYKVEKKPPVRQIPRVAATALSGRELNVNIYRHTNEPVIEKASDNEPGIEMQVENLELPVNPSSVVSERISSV
Method in brief: (§1)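 Test compound (purity >98%) was run in competition against radioligand binding at six concentrations from 10 nmol/l to 100 μmol/l to build concentration–response curves. IC50 (50% displacement of bound radioligand) was obtained by nonlinear fitting. Ki was derived with Cheng–Prusoff, using free radioligand concentration and each radioligand's KD, and expressed as pKi.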

serotonin transporter = serotonin transporter (Homo sapiens, UniProt P31645); experiment: radioligand competition binding; settings: read-out: [drawing 1] / In vitro; Cheng-Prusoff; details in supplement
Chain of serotonin transporter (P31645 whole entry): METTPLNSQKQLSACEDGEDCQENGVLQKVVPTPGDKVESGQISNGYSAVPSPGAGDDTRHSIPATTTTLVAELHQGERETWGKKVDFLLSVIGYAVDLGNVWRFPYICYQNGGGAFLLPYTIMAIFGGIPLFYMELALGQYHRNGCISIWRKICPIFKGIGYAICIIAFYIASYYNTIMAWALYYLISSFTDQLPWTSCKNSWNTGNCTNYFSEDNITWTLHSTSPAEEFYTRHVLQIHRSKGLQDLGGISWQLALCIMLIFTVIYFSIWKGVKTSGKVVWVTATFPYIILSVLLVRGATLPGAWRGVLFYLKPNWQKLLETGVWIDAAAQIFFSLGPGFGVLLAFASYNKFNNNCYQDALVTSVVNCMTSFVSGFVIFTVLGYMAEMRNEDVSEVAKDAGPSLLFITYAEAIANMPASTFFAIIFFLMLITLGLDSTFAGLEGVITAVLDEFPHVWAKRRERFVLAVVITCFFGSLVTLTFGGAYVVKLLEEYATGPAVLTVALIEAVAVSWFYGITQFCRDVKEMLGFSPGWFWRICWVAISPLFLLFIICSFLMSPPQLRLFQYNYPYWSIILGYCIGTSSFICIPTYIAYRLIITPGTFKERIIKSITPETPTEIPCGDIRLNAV
Method in brief: as §1

[1] = molecular target: norepinephrine transporter (Homo sapiens, UniProt P23975); experiment: radioligand competition binding; settings: read-out: [drawing 1] / In vitro; Cheng-Prusoff; details in supplement
Chain of norepinephrine transporter (P23975 whole entry): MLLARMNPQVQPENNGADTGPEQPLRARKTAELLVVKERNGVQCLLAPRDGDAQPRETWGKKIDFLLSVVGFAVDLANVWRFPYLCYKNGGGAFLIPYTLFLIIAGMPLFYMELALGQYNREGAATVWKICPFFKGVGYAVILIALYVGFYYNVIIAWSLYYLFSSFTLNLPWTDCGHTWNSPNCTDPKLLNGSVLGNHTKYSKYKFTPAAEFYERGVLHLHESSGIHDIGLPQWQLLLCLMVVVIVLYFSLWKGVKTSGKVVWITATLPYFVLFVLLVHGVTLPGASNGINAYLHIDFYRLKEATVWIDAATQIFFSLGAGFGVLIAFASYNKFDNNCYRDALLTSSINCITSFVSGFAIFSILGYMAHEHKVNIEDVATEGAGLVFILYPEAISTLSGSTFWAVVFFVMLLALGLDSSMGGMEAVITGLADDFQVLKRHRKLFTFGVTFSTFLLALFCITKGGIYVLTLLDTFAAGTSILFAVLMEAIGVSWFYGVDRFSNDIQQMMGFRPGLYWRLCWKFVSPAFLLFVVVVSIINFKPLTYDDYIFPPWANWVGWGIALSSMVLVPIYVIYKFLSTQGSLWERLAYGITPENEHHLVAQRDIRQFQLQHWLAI
Method in brief: as §1

5-HT2A receptor = 5-HT2A receptor (Homo sapiens, UniProt P28223); experiment: inositol phosphate release, antagonist mode; format: cell-based; settings: receptor activated by 1 μmol/l 5-HT
Chain of 5-HT2A receptor (P28223 whole entry): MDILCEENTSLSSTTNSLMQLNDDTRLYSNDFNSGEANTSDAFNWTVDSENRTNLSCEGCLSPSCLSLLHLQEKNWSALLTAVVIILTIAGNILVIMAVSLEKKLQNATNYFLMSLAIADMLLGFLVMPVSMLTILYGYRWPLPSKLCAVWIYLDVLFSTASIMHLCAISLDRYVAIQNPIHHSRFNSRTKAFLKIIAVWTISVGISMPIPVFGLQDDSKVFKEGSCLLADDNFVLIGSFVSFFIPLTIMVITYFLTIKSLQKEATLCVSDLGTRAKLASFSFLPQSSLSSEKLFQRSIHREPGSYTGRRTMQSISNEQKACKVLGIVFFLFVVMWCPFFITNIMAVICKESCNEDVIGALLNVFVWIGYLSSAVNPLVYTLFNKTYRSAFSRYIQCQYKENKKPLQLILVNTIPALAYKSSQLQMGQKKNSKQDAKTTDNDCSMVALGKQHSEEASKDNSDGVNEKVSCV

5-HT6 receptor = 5-HT6 receptor (Homo sapiens, UniProt P50406); experiment: radioligand competition binding; settings: read-out: [drawing 1] / In vitro; Cheng-Prusoff; details in supplement
Chain of 5-HT6 receptor (P50406 whole entry): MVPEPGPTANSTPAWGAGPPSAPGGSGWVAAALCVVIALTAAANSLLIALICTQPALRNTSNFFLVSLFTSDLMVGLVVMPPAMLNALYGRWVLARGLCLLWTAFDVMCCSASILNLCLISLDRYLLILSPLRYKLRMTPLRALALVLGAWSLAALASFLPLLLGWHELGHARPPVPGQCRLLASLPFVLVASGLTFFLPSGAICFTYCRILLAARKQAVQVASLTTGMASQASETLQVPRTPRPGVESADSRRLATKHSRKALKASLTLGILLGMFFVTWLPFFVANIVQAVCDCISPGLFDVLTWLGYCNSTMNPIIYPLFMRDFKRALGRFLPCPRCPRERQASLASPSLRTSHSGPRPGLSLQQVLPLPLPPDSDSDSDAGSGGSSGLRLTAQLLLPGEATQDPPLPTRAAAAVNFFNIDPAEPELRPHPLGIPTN
Method in brief: as §1

[2] = molecular target: dopamine transporter (DAT) (Homo sapiens, UniProt Q01959); experiment: radioligand competition binding; settings: read-out: [drawing 1] / In vitro; Cheng-Prusoff; details in supplement
Chain of dopamine transporter (DAT) (Q01959 whole entry): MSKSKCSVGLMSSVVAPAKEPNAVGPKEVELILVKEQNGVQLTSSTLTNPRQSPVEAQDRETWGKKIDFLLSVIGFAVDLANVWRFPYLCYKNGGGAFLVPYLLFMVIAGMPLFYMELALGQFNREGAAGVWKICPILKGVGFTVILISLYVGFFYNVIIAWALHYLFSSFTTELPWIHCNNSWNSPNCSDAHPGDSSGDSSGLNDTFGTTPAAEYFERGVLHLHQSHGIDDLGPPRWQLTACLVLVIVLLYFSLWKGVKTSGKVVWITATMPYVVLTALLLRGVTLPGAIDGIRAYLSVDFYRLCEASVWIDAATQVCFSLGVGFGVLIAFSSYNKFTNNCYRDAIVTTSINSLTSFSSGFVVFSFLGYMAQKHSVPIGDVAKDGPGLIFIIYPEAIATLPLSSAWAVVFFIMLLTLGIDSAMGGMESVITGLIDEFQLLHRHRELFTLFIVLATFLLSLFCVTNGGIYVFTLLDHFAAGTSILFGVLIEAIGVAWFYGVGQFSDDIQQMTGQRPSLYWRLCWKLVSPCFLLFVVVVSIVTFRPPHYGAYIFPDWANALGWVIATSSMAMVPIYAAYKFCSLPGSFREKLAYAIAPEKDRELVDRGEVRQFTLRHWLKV
Method in brief: as §1

5-HT7 receptor = 5-HT7 receptor (Homo sapiens, UniProt P34969); experiment: radioligand competition binding; settings: read-out: [drawing 1] / In vitro; Cheng-Prusoff; details in supplement
Chain of 5-HT7 receptor (P34969 whole entry): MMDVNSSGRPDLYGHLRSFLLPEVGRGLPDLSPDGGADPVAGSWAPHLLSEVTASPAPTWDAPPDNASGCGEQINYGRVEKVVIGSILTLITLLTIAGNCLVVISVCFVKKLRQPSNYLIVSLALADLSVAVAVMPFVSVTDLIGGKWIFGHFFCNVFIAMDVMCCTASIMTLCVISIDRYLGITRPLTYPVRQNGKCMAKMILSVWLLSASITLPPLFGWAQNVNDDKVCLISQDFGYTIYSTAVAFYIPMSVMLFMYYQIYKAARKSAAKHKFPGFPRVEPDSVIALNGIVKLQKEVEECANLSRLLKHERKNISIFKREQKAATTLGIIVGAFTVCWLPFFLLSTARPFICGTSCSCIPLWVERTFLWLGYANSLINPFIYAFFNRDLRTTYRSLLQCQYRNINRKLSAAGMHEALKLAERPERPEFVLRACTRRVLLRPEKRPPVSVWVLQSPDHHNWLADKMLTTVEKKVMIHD
Method in brief: as §1

5-HT2B receptor = 5-HT2B receptor (Homo sapiens, UniProt P41595); experiment: radioligand competition binding; settings: read-out: [drawing 1] / In vitro; Cheng-Prusoff; details in supplement
Chain of 5-HT2B receptor (P41595 whole entry): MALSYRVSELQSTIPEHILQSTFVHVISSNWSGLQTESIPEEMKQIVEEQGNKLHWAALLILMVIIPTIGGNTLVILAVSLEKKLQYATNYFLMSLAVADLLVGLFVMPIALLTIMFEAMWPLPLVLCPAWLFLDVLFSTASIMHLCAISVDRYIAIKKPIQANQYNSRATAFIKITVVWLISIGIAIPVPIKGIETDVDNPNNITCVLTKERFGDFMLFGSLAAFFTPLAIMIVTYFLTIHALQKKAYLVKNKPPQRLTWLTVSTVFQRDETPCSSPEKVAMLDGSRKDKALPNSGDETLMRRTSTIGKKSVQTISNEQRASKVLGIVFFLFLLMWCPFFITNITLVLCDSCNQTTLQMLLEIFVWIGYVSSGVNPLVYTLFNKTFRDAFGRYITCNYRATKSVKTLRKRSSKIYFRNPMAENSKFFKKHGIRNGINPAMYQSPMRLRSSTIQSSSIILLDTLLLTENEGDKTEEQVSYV
Method in brief: as §1

## CN(C)CCC=C1c2ccccc2C=Cc2ccccc21 [cyclobenzaprine]
5-HT2C receptor
  Ki: 0.057 µM
Serotonin transporter
  Ki: 0.108 µM
[1]
  Ki: 0.036 µM
5-HT2A receptor
  Kb: 0.0288 ± 0.00249 µM
5-HT6 receptor
  Ki: 0.145 µM
[2]
  Ki: 5.49 µM
5-HT7 receptor
  Ki: 0.151 µM
5-HT2B receptor
  Ki: 0.154 µM
